ChEMBL document CHEMBL1157670, “Total synthesis and cytotoxicity evaluation of all ochratoxin A stereoisomers” (Bioorg Med Chem, 2010)

Experiments:
Assay type in all cases: functional, cell-based
[1] = test system: HepG2; test: Cytotoxicity against human HepG2 cells after 48 hrs by WST8 assay; conditions: for IC50: HepG2, 48 h
Summary of the method: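 Hep G2 cells grown in DMEM + 10% FCS (37 °C, 8.5% CO2), seeded 4×10^3/well for 48 h, then 24 h serum-free at ~80% confluence. Compound from 1 mM methanol stock, 10 nM–50 µM, 48 h, serum-free; solvent controls. Then WST-8 for 1 h at 37 °C, absorbance 450 nm, normalized to untreated control. Triplicate, three independent passages (n = 9).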

[2] = test system: HepG2; test: Induction of apoptosis in human HepG2 cells assessed as caspase 3 activation after 24 hrs by fluorescence assay; conditions: HepG2, 24 h
Summary of the method: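 Hep G2 cells seeded 2×10^4/well and made serum-free as for the other assays. Compound given at 10 nM–50 µM (1 mM methanol stock) for 24 h. Lysed on ice in 0.1% Triton X-100 buffer, pH 7.5, then centrifuged. Supernatant incubated 1 h at 37 °C with 8 µM DEVD-AFC in PIPES/CHAPS/DTT buffer. AFC fluorescence (ex 400/em 505 nm) quantified against an AFC standard and normalized to BCA protein. n = 9.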

[3] = test system: HepG2; test: Cytotoxicity against human HepG2 cells assessed as LDH release after 48 hrs by microplate reader method
Summary of the method: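 Hep G2 cells in DMEM/10% FCS, seeded 2×10^4/well, switched to serum-free after 48 h at ~80% confluence. After 24 h, compound added at 10 nM–50 µM (1 mM methanol stock) for 48 h. Cells lysed on ice with 1% Triton X-100 Tris buffer. Lysate and medium LDH read kinetically as NADH loss ([…], 10 mM pyruvate, HEPES pH 7.0) at 340 nm over 60 min at 37 °C. Released vs total LDH normalized to positive and negative controls. n = 9.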

Compound | Activity [1] | IC50 [1] | EC50 [2] | Activity [3]
C[C@@H]1Cc2c(Cl)cc(C(=O)N[C@H](Cc3ccccc3)C(=O)O)c(O)c2C(=O)O1 [3R14R-OCHRATOXIN A] | Dose-dependent effect | 3200 nM | > 10000 nM | Dose-dependent effect
C[C@@H]1Cc2c(Cl)cc(C(=O)N[C@@H](Cc3ccccc3)C(=O)O)c(O)c2C(=O)O1 [3R14S-OCHRATOXIN A] | Dose-dependent effect | 300 nM | 60 nM | Dose-dependent effect
C[C@H]1Cc2c(Cl)cc(C(=O)N[C@H](Cc3ccccc3)C(=O)O)c(O)c2C(=O)O1 [3S14R-OCHRATOXIN A] | Dose-dependent effect | 5000 nM | 3800 nM | Dose-dependent effect
C[C@H]1Cc2c(Cl)cc(C(=O)N[C@@H](Cc3ccccc3)C(=O)O)c(O)c2C(=O)O1 [3S14S-OCHRATOXIN A] | Dose-dependent effect | 400 nM | 80 nM | Dose-dependent effect
